Measurements collected from several papers.
Lines come from different studies, so protocols differ.
RET: Proto-oncogene tyrosine-protein kinase receptor Ret (RET, Homo sapiens, UniProt P07949)
RET V804M: Proto-oncogene tyrosine-protein kinase receptor Ret (RET, Homo sapiens, UniProt P07949, V804M)
RET M918T: Proto-oncogene tyrosine-protein kinase receptor Ret (RET, Homo sapiens, UniProt P07949, M918T)
RET V804L: Proto-oncogene tyrosine-protein kinase receptor Ret (RET, Homo sapiens, UniProt P07949, V804L)

The remaining activity of Cc1cc(NC(=O)Nc2c(NC3CCCC3)c3ccccc3oc2=O)ccc1Br is reported as 67.7% (RET; enzyme activity; inhibitor; radiometric; 10 µM).
The remaining signal of C#Cc1cccc(Nc2ncnc3cc(OCCOC)c(OCCOC)cc23)c1 is reported as 48.6% (RET; cell-free assay; 0.5 µM).
With CN(C)c1ncc(F)c(-c2cnn3ncccc23)n1 the remaining binding was 97% (RET; binding; 1 µM).
The remaining signal of Cc1ccc(NC(=O)c2ccc(C)c(C(F)(F)F)c2)cc1C#Cc1nn(C2CCC(O)CC2)c2ncnc(N)c12 (stereo not drawn) is reported as 2% (RET; cell-free assay; 10 µM).
O=C(NS(=O)(=O)c1ccc(NCC2CCOCC2)c([N+](=O)[O-])c1)c1ccc(N2CCN(Cc3ccc(C(F)(F)F)cc3-c3ccc(Cl)cc3)CC2)cc1Oc1cnc2[nH]ccc2c1 has a remaining binding of 100% (RET V804M; cell-free assay; competition with immobilised ligand; 1 µM).
For Nc1ncnc2occ(-c3ccc(NC(=O)Nc4cc(C(F)(F)F)ccc4F)cc3)c12, the remaining signal was 0% (RET M918T; cell-free assay; 20 µM).
With CCc1cccc(NC(=O)c2cc(-c3ccc(OC)c(S(N)(=O)=O)c3)[nH]n2)c1 the remaining activity was 92.5% (RET; enzyme activity; inhibitor; radiometric; 10 µM).
The inhibition of CC/C(=N\NC(=O)NCc1cccc(O)c1)c1ccc(O)c(C)c1O is reported as 2.9% (Proto-oncogene tyrosine-protein kinase receptor Ret (RET, Homo sapiens, UniProt P07949, Y791F); enzyme activity; inhibitor; 0.1 µM).
With CS(=O)(=O)CCNCc1ccc(-c2ccc3ncnc(Nc4ccc(OCc5cccc(F)c5)c(Cl)c4)c3c2)o1 the remaining signal was 99.8% (RET; cell-free assay; 0.5 µM).
With CN(c1nccc(-c2cnn3ncccc23)n1)C1CC1 the remaining binding was 100% (RET V804M; binding; 1 µM).
The remaining activity of CCCOc1ccc(OC)c(F)c1C(=O)c1ccc(C(=O)N[C@@H]2CNC[C@H]2NC(=O)c2ccc3[nH]ncc3c2)cc1 is reported as 54% (RET; enzyme activity; inhibitor; 0.5 µM).
COc1ccc(CN2C3CC2CN(c2ccc(-c4cc(OCC(C)(C)O)cn5ncc(C#N)c45)cn2)C3)cn1 has a ΔTm of 9.5 °C (RET; thermal stability; DSF; 10 µM).
COCC(=O)Nc1cc(C(=O)NCc2ccc(C)c(F)c2)cc2ncn(CCc3ccccc3)c12 has a remaining activity of 133% (RET; enzyme activity; inhibitor; radiometric; 0.1 µM).
With CCS(=O)(=O)c1cc2cc(C[C@](O)(CC(C)(C)c3ccc(F)cc3C(N)=O)C(F)(F)F)[nH]c2cn1 the remaining binding was 100% (RET V804L; cell-free assay; competition with immobilised ligand; 1 µM).
With Cc1cc(NC(=O)c2cccc3cc(-c4cccc5[nH]nc(N)c45)ccc23)ccc1F the activity vs control was 37% (RET; enzyme activity; inhibitor; 0.1 µM).
For CO[C@]1(C(=O)N[C@@H](C)c2ccc(-n3cc(F)cn3)nc2)CC[C@H](c2nc(C)cc(Nc3cc(C)[nH]n3)n2)CC1, the ΔTm was 8.7 °C (RET V804M; thermal stability; DSF; 10 µM).
Cc1ccc(-c2nn3c(=O)cc(CNC(=O)Nc4ccc(C)c(Cl)c4)nc3s2)cc1 gave a remaining activity of 116% (RET; enzyme activity; inhibitor; radiometric; 0.1 µM).
The inhibition of COc1cc2ncnc(Nc3ccc(Oc4ccccc4)cc3C)c2cc1OC is reported as 3% (RET V804L; enzyme activity; inhibitor; 1 µM).
COc1cc2c(N3CCN(C(=O)Nc4ccc(OC(C)C)cc4)CC3)ncnc2cc1OCCCN1CCCCC1 has a remaining signal of 91.5% (RET; cell-free assay; 0.5 µM).
With COc1cccc(CNC(=O)c2nc3scc(COCc4ccc(C(=O)O)cc4)c3c(=O)[nH]2)c1 the remaining binding was 95.3% (RET V804M; cell-free assay; competition with immobilised ligand; 1 µM).
For COc1ccnn2ncc(-c3ccnc(N(C)C)n3)c12, the remaining binding was 100% (RET; binding; 1 µM).
The remaining activity of COc1cc(NC(=O)Nc2ccc(Br)cc2)cc2sc(NC(=O)c3ccccc3)nc12 is reported as 106% (RET; enzyme activity; inhibitor; radiometric; 10 µM).
COc1ccc(COc2ccc(Cc3cnc(N)nc3N)cc2OC)cc1 has a remaining signal of 108% (RET; cell-free assay; 0.5 µM).
The remaining binding of Cc1cc(C)c(-n2ccn3nc(-c4cccnc4)cc23)cc1NC(=O)c1cc(C#N)cc(S(F)(F)(F)(F)F)c1 is reported as 94.5% (RET V804M; cell-free assay; competition with immobilised ligand; 0.1 µM).
C[C@@H]1CCN(C(=O)CC#N)C[C@@H]1N(C)c1ncnc2[nH]ccc12 gave a remaining signal of 92.4% (RET; cell-free assay; 0.5 µM).
COC(=O)c1cccc(NC(=O)Nc2cc(C)c3nc(NC(=O)c4ccccc4)sc3c2)c1 has a remaining activity of 109% (RET; enzyme activity; inhibitor; radiometric; 0.1 µM).
CCc1ccccc1C(=O)Nc1n[nH]c2c(C)c(F)c(C3C(C#N)=C(C)N(C)C(C)=C3C#N)cc12 has a remaining binding of 64% (RET M918T; cell-free assay; competition with immobilised ligand; 1 µM).
With N#CCCc1ccc2c(c1)-c1[nH]c3ccc([N+](=O)[O-])cc3c1CC(=O)N2 the remaining signal was 80.8% (RET; cell-free assay; 0.5 µM).
With CCOC(=O)N1CCN(c2nc(Nc3ccc(C)cc3)c3nn[nH]c3n2)CC1 the remaining activity was 128% (RET; enzyme activity; inhibitor; radiometric; 0.1 µM).
COc1cc(-c2cc(-c3ccc(N4CCNCC4)cc3)cnc2N)cc(OC)c1OC gave an inhibition of 5% (RET V804L; enzyme activity; inhibitor; 1 µM).
For CN(CCCC(F)(F)F)c1nccc(-c2cnn3ncccc23)n1, the remaining binding was 100% (RET V804M; binding; 1 µM).
The remaining activity of COc1cc(NC(=O)Nc2cc(OC)c3nc(NC(=O)c4ccccc4)sc3c2)cc(OC)c1 is reported as 101% (RET; enzyme activity; inhibitor; radiometric; 10 µM).
With C[C@@H]1CCN(c2nccc(-c3cnn4ncccc34)n2)C1 the remaining binding was 100% (RET M918T; binding; 1 µM).
C[C@@H]1CN(c2cc(-c3nn(C)c4ccc(OC5(C)CC5)cc34)ncn2)C[C@H](C)O1 has a remaining binding of 100% (RET V804M; cell-free assay; competition with immobilised ligand; 1 µM).
c1cnn2ncc(-c3ccnc(N4CCC45COC5)n3)c2c1 gave a remaining binding of 97% (RET M918T; binding; 1 µM).
For O=C1NC(c2ccccn2)Sc2ccccc21 (stereo not drawn), the remaining binding was 86% (RET V804M; cell-free assay; competition with immobilised ligand; 1 µM).
The remaining activity of Cc1ccc(C(=O)Nc2ccc(CN3CCN(C)CC3)c(C(F)(F)F)c2)cc1C#Cc1cnc2cccnn12 is reported as 17% (RET V804L; enzyme activity; 23.5 nM).
For CS(=O)(=O)N1CCCC(NC(=O)[C@H](CCC2CCCCC2)NC(=O)c2ccc(CNc3ncnc4c3nnn4-c3ccccc3)cc2)C1 (stereo partly drawn), the remaining binding was 93% (RET M918T; cell-free assay; competition with immobilised ligand; 0.1 µM).
N[C@H]1CCN(c2nccc(-c3cnn4ncccc34)n2)C1 has a remaining binding of 90% (RET M918T; binding; 1 µM).
